For one compound, Activity, inhibition and Vdss results are on record in ChEMBL document CHEMBL2203081 (Bioorg Med Chem Lett, 2012).

Series [1] addresses Serine/threonine-protein kinase LATS2 (Homo sapiens) (UniProt Q9NRM7). Nature of the series: Inhibition of LATS2 assessed as residual activity at 10 uM relative to control.
Series [2] concerns the target Casein kinase I isoform epsilon (Homo sapiens) (UniProt P49674). Nature of the series: Inhibition of CSNK1E assessed as residual activity at 10 uM relative to control. Put shortly:
(§1)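 Competition kinase-binding assay (KINOMEscan) across a non-redundant panel of 329 kinases beyond the radiometric panel; residual binding expressed relative to control.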

Series [3] deals with T1, Ephrin type-B receptor 2 (Homo sapiens) (UniProt P29323).
T1 sequence (whole entry): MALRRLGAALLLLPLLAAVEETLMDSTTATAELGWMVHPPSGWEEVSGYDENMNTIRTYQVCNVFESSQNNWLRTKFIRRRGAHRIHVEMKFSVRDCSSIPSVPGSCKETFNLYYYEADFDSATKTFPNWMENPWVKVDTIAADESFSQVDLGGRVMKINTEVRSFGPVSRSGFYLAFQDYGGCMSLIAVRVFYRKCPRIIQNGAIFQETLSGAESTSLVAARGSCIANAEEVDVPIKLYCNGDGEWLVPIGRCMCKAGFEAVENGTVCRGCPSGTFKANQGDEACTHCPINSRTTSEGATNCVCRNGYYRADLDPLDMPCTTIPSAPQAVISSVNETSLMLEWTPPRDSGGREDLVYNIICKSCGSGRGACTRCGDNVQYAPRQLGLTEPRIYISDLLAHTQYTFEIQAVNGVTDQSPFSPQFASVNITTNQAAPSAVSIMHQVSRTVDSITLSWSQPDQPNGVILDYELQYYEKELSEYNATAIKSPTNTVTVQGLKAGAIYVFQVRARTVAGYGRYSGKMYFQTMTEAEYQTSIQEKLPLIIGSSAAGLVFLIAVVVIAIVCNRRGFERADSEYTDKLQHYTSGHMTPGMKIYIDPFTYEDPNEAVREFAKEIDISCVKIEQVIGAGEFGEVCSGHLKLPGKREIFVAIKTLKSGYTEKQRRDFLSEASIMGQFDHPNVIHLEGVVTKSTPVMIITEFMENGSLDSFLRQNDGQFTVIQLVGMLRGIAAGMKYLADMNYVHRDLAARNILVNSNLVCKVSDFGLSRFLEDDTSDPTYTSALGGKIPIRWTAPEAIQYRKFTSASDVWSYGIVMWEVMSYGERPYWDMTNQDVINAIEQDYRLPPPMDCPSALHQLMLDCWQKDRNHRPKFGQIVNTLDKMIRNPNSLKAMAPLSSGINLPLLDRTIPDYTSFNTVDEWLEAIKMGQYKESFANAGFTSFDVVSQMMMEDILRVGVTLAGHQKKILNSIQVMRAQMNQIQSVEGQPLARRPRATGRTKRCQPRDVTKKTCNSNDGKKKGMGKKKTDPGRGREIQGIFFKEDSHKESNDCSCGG
Nature of the series: Inhibition of EPH-B2 assessed as residual activity at 1 uM. Put shortly: (§2)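 Standard radioactivity-based enzymatic kinase assays on a 131-kinase panel run by the Dundee profiling service; residual kinase activity recorded.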

Series [4] concerns the target Ribosomal protein S6 kinase alpha-1 (Homo sapiens) (UniProt Q15418). Nature of the series: Inhibition of RSK1 assessed as residual activity at 1 uM.
Series [5] deals with Fibroblast growth factor receptor 1 (Homo sapiens) (UniProt P11362). Kind of series: Inhibition of FGF-R1 assessed as residual activity at 1 uM. Put shortly:
(§3)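 Radioactivity-based enzymatic activity assay of the named kinase, run as part of a 131-kinase specificity panel at the National Centre for Protein Kinase Profiling (Dundee). Residual activity was read at the stated single inhibitor concentration.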

Series [6] in a line: Inhibition of PHK assessed as residual activity at 10 uM.
The target in series [7] is T1, Ephrin type-B receptor 2 (Homo sapiens). Nature of the series: Inhibition of EPH-B2 assessed as residual activity at 10 uM. Put shortly:
as §2

Series [8] concerns the target Ephrin type-B receptor 4 (Homo sapiens) (UniProt P54760). Nature of the series: Inhibition of EPH-B4 assessed as residual activity at 10 uM. In short, it runs like this: (§4)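 Radioactivity-based enzymatic assay against a panel of 131 kinases (Dundee profiling). Activity remaining was measured with compound present at the stated concentration.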
For series [9], the target named is MAP/microtubule affinity-regulating kinase 3 (Homo sapiens) (UniProt P27448). Nature of the series: Inhibition of MARK3 assessed as residual activity at 10 uM relative to control.
Series [10] deals with Serine/threonine-protein kinase tousled-like 1 (Homo sapiens) (UniProt Q9UKI8). Nature of the series: Inhibition of TLK1 assessed as residual activity at 10 uM relative to control.
Series [11] addresses Homeodomain-interacting protein kinase 1 (Homo sapiens) (UniProt Q86Z02). Kind of series: Inhibition of HIPK1 assessed as residual activity at 10 uM. Put shortly: as §3
Series [12] concerns the target Receptor-interacting serine/threonine-protein kinase 2 (Homo sapiens) (UniProt O43353). Kind of series: Inhibition of RIPK2 assessed as residual activity at 1 uM.
Series [13] has as its target Tyrosine-protein kinase CSK (Homo sapiens) (UniProt P41240). Nature of the series: Inhibition of CSK assessed as residual activity at 1 uM. Put shortly: as §4
In series [14] the test system is Leucine-rich repeat serine/threonine-protein kinase 2 (Homo sapiens), Q5S007 [A2016T]. Particulars: HEK293, 1 to 3 uM.
The target in series [15] is Proto-oncogene tyrosine-protein kinase ROS (Homo sapiens) (UniProt P08922). Nature of the series: Inhibition of ROS1 assessed as residual activity at 10 uM relative to control.
The subject of series [16] is Brain. Kind of series: Volume of distribution at steady state in Swiss albino mouse […] at 1 mg/kg, iv. Type of series: ADME, organism-based. Also on record: dose 1 mg/kg, route intravenous. The settings on record: in vivo.
In series [17] the target is Activin receptor type-1B (Homo sapiens) (UniProt P36896). Nature of the series: Inhibition of ACVR1B assessed as residual activity at 10 uM relative to control.
For series [18], the system named is Epidermal growth factor receptor (Homo sapiens), P00533 [L858R,T790M]. Kind of series: Inhibition of EGFR L858R,T790M mutant assessed as residual activity at 10 uM relative to control. Type of series: protein assay. In short, it runs like this:
as §1

Series [19] concerns the target Death-associated protein kinase 2 (Homo sapiens) (UniProt Q9UIK4). Kind of series: Inhibition of DAPK2 assessed as residual activity at 10 uM relative to control. Put shortly: as §1
Series [20] deals with Tyrosine-protein kinase Lck (Homo sapiens) (UniProt P06239). Kind of series: Inhibition of Lck assessed as residual activity at 1 uM.
Series [21] deals with Receptor-type tyrosine-protein kinase FLT3 (Homo sapiens), P36888 [D835Y]. Kind of series: Inhibition of FLT3 D835Y mutant assessed as residual activity at 10 uM relative to control.
Series [22] relates to Mast/stem cell growth factor receptor Kit (Homo sapiens), P10721 [V559D,T670I]. Nature of the series: Inhibition of KIT V559D,T670I mutant assessed as residual activity at 10 uM relative to control.

Each structure is given as a SMILES string. The source made the active and inactive calls. No cut-off for these calls is given here.

Chain of Tyrosine-protein kinase CSK (Homo sapiens) (P41240 2-450 limits assumed): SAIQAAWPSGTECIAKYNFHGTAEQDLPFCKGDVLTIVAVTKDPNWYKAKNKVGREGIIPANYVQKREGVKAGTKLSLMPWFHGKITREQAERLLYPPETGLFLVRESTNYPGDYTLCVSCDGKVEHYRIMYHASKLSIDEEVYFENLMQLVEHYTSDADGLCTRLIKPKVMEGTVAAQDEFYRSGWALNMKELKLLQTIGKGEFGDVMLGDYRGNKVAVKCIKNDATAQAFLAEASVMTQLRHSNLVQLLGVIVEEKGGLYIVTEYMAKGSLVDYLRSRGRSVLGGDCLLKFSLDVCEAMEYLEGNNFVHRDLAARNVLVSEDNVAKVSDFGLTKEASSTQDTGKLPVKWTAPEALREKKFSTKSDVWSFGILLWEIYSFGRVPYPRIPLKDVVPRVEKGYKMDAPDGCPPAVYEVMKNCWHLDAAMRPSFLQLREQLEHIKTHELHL
Chain of Homeodomain-interacting protein kinase 1 (Homo sapiens) (Q86Z02 whole entry, looked up): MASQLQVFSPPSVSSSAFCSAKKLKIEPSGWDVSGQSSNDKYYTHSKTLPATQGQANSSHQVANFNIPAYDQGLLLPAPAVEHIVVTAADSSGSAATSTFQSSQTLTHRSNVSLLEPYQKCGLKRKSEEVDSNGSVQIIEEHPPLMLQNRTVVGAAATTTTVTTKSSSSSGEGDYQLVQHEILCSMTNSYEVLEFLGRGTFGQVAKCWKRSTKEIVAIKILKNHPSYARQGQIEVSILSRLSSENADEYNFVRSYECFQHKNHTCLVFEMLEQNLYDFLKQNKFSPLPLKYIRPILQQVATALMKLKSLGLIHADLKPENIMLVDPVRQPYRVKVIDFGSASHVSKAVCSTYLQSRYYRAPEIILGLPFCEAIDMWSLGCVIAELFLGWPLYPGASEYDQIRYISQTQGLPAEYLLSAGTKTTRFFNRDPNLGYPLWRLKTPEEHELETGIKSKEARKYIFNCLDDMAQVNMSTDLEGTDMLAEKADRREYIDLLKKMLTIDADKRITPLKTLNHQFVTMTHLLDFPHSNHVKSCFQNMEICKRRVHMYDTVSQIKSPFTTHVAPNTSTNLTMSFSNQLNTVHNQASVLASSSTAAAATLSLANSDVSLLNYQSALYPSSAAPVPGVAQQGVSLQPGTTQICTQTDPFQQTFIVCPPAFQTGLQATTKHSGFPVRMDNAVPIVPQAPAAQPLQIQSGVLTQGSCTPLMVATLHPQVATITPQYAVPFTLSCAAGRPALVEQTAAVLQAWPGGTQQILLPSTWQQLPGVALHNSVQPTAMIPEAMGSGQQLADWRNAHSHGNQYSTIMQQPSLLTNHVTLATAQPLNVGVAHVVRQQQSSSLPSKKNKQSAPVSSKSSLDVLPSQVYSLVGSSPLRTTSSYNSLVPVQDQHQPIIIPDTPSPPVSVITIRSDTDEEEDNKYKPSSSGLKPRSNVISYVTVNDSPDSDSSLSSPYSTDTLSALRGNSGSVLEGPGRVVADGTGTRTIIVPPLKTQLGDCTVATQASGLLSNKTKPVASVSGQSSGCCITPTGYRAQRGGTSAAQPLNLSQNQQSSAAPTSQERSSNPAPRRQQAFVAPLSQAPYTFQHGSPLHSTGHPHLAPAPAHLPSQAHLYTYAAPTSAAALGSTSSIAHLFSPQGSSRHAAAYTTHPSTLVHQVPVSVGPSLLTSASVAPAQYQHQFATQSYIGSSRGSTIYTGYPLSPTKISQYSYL
Chain of Mast/stem cell growth factor receptor Kit (Homo sapiens), P10721 [V559D,T670I] (P10721 whole entry V559D/T670I): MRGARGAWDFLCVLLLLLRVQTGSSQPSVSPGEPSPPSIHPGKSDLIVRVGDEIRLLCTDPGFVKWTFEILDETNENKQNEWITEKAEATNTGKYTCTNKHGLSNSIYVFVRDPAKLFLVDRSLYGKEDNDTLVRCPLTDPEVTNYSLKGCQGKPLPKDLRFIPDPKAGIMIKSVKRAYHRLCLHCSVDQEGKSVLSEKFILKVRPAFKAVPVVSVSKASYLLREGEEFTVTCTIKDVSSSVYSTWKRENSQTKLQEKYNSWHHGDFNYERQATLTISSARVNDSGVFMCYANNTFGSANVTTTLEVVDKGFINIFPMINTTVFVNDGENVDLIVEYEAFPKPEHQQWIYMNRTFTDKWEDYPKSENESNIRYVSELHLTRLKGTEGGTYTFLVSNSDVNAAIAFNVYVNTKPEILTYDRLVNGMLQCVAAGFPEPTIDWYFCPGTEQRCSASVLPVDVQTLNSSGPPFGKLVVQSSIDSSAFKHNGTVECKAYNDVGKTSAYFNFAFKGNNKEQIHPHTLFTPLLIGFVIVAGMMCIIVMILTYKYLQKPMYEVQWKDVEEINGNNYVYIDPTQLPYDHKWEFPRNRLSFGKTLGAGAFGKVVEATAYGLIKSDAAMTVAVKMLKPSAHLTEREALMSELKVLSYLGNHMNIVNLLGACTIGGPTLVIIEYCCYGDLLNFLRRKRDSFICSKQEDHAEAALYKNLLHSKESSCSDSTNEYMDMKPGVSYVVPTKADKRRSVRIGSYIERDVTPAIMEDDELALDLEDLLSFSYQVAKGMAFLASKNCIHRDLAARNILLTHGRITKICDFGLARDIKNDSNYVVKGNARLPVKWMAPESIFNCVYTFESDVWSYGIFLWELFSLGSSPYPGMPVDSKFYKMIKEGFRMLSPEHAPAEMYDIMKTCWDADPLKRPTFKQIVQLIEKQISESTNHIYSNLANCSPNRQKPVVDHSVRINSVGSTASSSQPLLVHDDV
Chain of Ephrin type-B receptor 4 (Homo sapiens) (P54760 whole entry): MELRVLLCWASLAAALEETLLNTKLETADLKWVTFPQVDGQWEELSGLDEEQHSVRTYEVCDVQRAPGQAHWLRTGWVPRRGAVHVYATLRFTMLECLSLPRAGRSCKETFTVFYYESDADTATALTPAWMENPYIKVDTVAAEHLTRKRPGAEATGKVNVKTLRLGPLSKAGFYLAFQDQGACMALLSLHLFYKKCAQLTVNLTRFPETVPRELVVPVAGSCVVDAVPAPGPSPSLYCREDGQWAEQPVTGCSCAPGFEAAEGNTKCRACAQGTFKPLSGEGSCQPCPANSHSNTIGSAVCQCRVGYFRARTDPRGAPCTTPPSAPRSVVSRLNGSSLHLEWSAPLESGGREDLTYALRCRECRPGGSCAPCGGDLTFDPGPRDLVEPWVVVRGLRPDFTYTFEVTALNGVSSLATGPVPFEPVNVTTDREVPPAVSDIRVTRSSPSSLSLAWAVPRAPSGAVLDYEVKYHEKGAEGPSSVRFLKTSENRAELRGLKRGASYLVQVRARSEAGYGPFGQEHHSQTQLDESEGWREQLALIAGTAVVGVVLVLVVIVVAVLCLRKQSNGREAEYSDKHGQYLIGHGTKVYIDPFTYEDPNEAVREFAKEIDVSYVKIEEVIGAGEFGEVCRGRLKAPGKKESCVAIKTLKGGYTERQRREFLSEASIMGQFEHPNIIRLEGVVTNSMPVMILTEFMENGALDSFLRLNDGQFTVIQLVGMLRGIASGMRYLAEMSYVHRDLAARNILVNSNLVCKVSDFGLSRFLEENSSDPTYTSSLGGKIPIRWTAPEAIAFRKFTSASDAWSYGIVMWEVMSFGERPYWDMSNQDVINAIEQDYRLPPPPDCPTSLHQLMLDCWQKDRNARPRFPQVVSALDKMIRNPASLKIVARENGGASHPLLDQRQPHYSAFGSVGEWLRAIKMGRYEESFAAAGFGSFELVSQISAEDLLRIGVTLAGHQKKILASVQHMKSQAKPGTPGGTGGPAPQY
Chain of Death-associated protein kinase 2 (Homo sapiens) (Q9UIK4 whole entry, looked up): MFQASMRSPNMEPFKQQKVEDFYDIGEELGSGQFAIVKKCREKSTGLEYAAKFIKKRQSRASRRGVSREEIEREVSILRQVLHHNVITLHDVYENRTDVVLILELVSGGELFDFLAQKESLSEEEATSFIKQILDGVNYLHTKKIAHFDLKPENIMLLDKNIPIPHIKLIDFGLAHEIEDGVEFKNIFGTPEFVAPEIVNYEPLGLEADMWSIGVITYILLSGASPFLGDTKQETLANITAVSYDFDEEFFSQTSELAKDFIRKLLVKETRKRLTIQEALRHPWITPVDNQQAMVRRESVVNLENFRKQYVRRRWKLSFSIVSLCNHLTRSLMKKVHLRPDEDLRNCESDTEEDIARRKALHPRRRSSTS
Chain of Serine/threonine-protein kinase tousled-like 1 (Homo sapiens) (Q9UKI8 whole entry): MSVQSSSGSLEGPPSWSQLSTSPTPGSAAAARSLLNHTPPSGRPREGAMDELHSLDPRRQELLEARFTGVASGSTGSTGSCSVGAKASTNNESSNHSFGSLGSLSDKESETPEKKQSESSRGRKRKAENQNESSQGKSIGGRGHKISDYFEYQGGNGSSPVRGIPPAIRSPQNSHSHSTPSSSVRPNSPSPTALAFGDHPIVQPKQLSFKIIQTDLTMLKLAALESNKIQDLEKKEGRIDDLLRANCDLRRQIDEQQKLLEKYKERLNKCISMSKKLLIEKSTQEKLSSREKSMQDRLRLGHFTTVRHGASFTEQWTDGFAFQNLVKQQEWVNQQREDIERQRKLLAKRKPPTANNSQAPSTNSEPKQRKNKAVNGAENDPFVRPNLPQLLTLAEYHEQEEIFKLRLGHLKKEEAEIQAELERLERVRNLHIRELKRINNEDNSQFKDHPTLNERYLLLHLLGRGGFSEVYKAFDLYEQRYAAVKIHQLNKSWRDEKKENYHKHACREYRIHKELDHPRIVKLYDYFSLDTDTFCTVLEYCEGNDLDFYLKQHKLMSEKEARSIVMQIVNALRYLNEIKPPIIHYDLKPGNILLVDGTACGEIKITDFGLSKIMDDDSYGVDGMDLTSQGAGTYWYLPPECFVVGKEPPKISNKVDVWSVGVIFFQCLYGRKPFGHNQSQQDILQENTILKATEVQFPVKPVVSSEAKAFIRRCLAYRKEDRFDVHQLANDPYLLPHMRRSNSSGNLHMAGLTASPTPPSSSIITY

For orientation: Vdss means the apparent volume that relates the amount in the body to the concentration in plasma or blood. The low end stands for little distribution into tissue, the high end for wide distribution into tissue. `O=C(Nc1cccnc1)c1cc(-c2ccnc(F)c2)ccc1OCc1ccccc1`: the Activity was 32% in series [1]; 31% in series [2]; 123% in series [3]; 69% in [4]; 110% in series [5]; 75% in series [6]. Further, the Activity in series [7] worked out at 115%; in series [8], 108%; in series [9], 50%; in [10], 66%; in series [11], 61%; in [12], 59%. Further, the Activity was determined as 104% in series [13]; 73% in series [15]; 43% in [17]; 46% in [18]; 69% in [19]; 113% in [20]. For the same compound, the results for the Activity in series [21] and in series [22] were 5.8% and 52%, respectively. Also, the inhibition entry in series [14] is “Active”. This compound came in with a Vdss in series [16] of 1.6 L/kg.
